Screening data deposited in PubChem BioAssay by several laboratories.
Hits are enriched below; roughly 3.7% of the tested compounds scored in any of these assays.
aDG glyco up: increases alpha dystroglycan glycosylation. Pro5-aDG cells, alpha-DG glycosylation AlphaScreen (IIH6); 0% Pro5, 100% B10-LARGE cell signal. activation, % at 10 µM. hit rate 0.22% among 360,000;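 active = activation of at least 8% versus controls, or a plate z-score of at least 8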;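 note: Pro5 are CHO cells carrying HIG-tagged alpha-DG that lacks glycosylation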
proCasp7 act: counter-screen for procaspase-3 activators: activators of human procaspase-7; activation, % at 8.5 µM; hit rate 0.093% among 330,000; P55210; AID 463210; recombinant procaspase-7, Ac-DEVD-pNA absorbance 405 nm; D23A/D198A/D206A triple mutant, cannot self-cleave; scale: DMSO 0, 5 µM enzyme 100;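 active = percent activation above the screen-wide mean plus 3 SD, cut at about 25% in these data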
Target sequence (P55210 whole entry D23A/D198A/D206A): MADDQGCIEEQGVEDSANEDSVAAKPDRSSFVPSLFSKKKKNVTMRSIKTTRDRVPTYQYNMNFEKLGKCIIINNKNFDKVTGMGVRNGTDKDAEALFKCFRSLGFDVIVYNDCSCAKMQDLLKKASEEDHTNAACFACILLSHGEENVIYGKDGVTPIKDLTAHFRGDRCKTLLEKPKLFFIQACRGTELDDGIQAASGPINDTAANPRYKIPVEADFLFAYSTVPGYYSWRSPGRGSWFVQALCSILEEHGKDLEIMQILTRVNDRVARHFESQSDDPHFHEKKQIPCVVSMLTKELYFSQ
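System: Uncleavable procaspase-7 mutant enzyme; Amount: 2 µM procaspase-7 mutant as dispensed; Schedule: 1 h compound preincubation, 2 h substrate cleavage, 25 °C; Measured by: 405 nm absorbance of p-nitroaniline; Evaluation: percent activation from buffer-corrected 0–120 min absorbance change; Control set: low DMSO alone, high DMSO plus 5 µM PC-7.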
MPTP inh: permeability transition pore inhibition; inhibition, % at 10 µM; AID 602449; hit rate 1.4% among 360,000; isolated mouse mitochondria, Ca2+ swelling absorbance, 30 min;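 active = inhibition of 50% or more, scaled per plate between neutral and stimulator controls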;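 note: 0% = DMSO wells given calcium and 100% = 1 mM EGTA wells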
NR3A LBD binder: modulators (binders) of human NR3A ligand-binding domain. hit rate 2.5% among 340,000. NR3A LBD differential scanning fluorimetry, Tm shift; 0% = protein alone, 100% = glycine-bound protein. AID 1259313. Tm shift relative to glycine control, % at 25 µM;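 active = melting temperature shift of at least 10% of the positive control shift, at one fixed dose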
proCasp3 act: procaspase-3 (human) activation. P42574. recombinant procaspase-3 D3A, Ac-DEVD-pNA absorbance 405 nm. activation, % at 8.5 µM. hit rate 0.11% among 330,000. AID 463141;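 active = activation above the mean of all tested compounds plus 3 SD, cut at about 21% in these data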;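 note: 0% = DMSO alone and 100% = DMSO wells spiked with extra 5 µM PC-3 D3A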
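assay system = Procaspase-3 D3A mutant | signal = absorbance at 405 nm, 0 and 120 min | times = 1 h preincubation plus 2 h reaction at 25 °C | repeats = single replicate | read-out = % activation between DMSO and enzyme-spiked controls | medium = Zinc-free HEPES saline buffer with Triton X-100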
Rh123 counter: mitochondrial membrane potential, counter-screen; hit rate 78% among 5,000; isolated mitochondria, Rhodamine 123 fluorescence; inhibition, % at 10 µM; shares compounds with MPTP inh; in the data active = inhibition above about 22%;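 note: 0% = DMSO vehicle and 100% = positive control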
MPTP abs DR: MPTP inhibition, dose response swelling confirmation. shares compounds with MPTP inh. IC50, µM. isolated mitochondria swelling, absorbance. AID 651561. hit rate 58% among 780; in the data active = IC50 below about 20 µM
MPTP counter DR: counter-screen for mitochondrial permeability transition pore inhibitors, dose response; shares compounds with MPTP inh; isolated mitochondria counterscreen, fluorescence read-out; IC50, µM; hit rate 49% among 780; AID 651564; in the data active = IC50 below about 80 µM
Starred values were filed as active, the others as inactive; i = inactive; x = not tested or not shown.

SMILES	aDG glyco up	proCasp7 act	MPTP inh	NR3A LBD binder	proCasp3 act	Rh123 counter	others
Cc1csc(SCC(=O)Nc2sc3c(c2C#N)CCC3)n1	0	8	3	-3	1	x
O=C(NNc1nc2ccccc2s1)c1ccc(F)cc1	0	-2	2	-5	-5	x
COc1ccccc1CNC(=O)CN(C)CC(=O)Nc1ccccc1Br	0	4	-2	-1	2	x
N#C/C(=C\Nc1ccccc1O)c1nc2ccccc2o1	0	-37	77*	27*	-52	78*
COC(=O)c1cc(S(=O)(=O)NCC2CCN(CCc3ccc(OC)cc3)CC2)cn1C	0	-4	-1	1	6	x
COc1ccc(CCNC(=O)C2CCN(Cc3nc(-c4ccc(Cl)cc4)oc3C)CC2)cc1OC	0	x	5	1	x	x
CCCn1nc(C(=O)Nc2ccc(S(=O)(=O)Nc3nccs3)cc2)c2ccccc2c1=O	0	7	-6	-2	-3	x
CC1CCCN(c2nc3ccccc3nc2C(C#N)S(=O)(=O)c2cccs2)C1 (configuration not stated)	0	-11	93*	6	-8	67*
N#Cc1c(N)nc2c3c(sc(=N)c2c1N)NC(=O)CC3c1ccccc1 (configuration not stated)	0	-10	2	-3	-11	x
CCCS(=O)(=O)NC(=O)C1(C)CCN(C(=O)c2c(F)cccc2F)C1 (configuration not stated)	0	x	1	x	x	x
Cn1nc(C(F)(F)F)c2cc(C(=O)Nc3ccc(F)cc3)sc21	0	0	26	0	2	x
CC(C)COc1ccc(C/C(N)=N/n2cnnc2)cc1	4	1	66*	-1	4	54*
Cc1cccc(C)c1NC(=O)c1cc(S(=O)(=O)N2CCc3ccccc32)cn1C	0	2	-1	-1	9	x
Cc1ccc(-c2nsc(SCC(=O)Nc3ccc4c(c3)OCO4)n2)cc1	0	12	96*	6	11	89*
CCOC(=O)c1oc2ccc(Br)cc2c1NC(=O)CN1CCN(C)CC1	2	3	69*	-2	0	-6
CC(=O)c1ccc(OCc2ccc(C(=O)c3ccccc3)cc2)cc1	6	12	94*	0	-2	94*
Cc1cc(C)c(NC(=O)/C(C#N)=C/c2ccc(OCc3ccc(F)cc3)cc2)c(C)c1	1	3	85*	-2	3	22*
Cc1nccc(-c2cccc(NC(=O)Nc3ccc(Cl)cc3)c2)n1	0	5	83*	25*	2	93*
COc1ccccc1OCC(=O)NCCC1=CCCCC1	0	-10	-1	-1	11	x
COc1ccc(Nc2ncnc3sc(-c4ccccc4)cc23)cc1	0	19	71*	16*	-6	61*
Cc1ccnc(SCC(=O)Nc2sc3c(c2C#N)CCCC3)n1	4	-5	100*	1	-5	125*
COc1cc2ccccc2cc1C(=O)N(CCN(C)C)c1nc2c(C)cccc2s1	3	4	69*	1	6	-8	MPTP abs DR=i;MPTP counter DR=>80
CCc1nc2c(OCc3ccccc3C(=O)OC)cccn2c1N(C)C(=O)CC(C)C	0	x	1	x	x	x
COc1cc([N+](=O)[O-])ccc1N=Nc1c(N)[nH]n(-c2ccccc2)c1=O	0	-11	6	-4	-2	x
FC(F)Oc1ccc(NC(=S)NCC2COc3ccccc3O2)cc1 (configuration not stated)	0	5	85*	0	2	98*
